Test results from ChEMBL document CHEMBL6121022, “Cytotoxic and Noncytotoxic Steroidal Constituents of Cryptolepis dubia” (J Nat Prod, 2025).

How the values were obtained:
HT-29 = experiment: Cytotoxicity against human HT-29 cells assessed as inhibition of cell viability incubated for 72 hrs by celltiter-blue cell viability assay; assay type: functional, cell-based; details: HT-29, 72 h
Method in brief: (§1)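 Cells grown in RPMI 1640 or DMEM with 10% FBS, penicillin 100 units/mL and streptomycin 100 μg/mL. Treated with compounds for 72 h; vehicle negative control, paclitaxel positive control. Viability read by CellTiter-Blue absorbance. IC50 relative to vehicle control by nonlinear regression; triplicate measurements, representative of three independent experiments.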

MDA-MB-231 = experiment: Cytotoxicity against human MDA-MB-231 cells assessed as inhibition of cell viability incubated for 72 hrs by celltiter-blue cell viability assay; assay type: functional, cell-based; details: MDA-MB-231, 72 h; method in brief: as §1
OVCAR-3 = experiment: Cytotoxicity against human OVCAR-3 cells assessed as inhibition of cell viability incubated for 72 hrs by celltiter-blue cell viability assay; assay type: functional, cell-based; details: OVCAR-3, 72 h; method in brief: as §1
OVCAR-5 = experiment: Cytotoxicity against human OVCAR-5 cells assessed as inhibition of cell viability incubated for 72 hrs by celltiter-blue cell viability assay; assay type: functional, cell-based; details: OVCAR-5, 72 h; method in brief: as §1
MDA-MB-435 = experiment: Cytotoxicity against human MDA-MB-435 cells assessed as inhibition of cell viability incubated for 72 hrs by celltiter-blue cell viability assay; assay type: functional, cell-based; details: MDA-MB-435, 72 h; method in brief: as §1
[1] = Inhibition of Na+/K+-ATPase (unknown origin) by luminescent ADP detection assay; set-up: species or system Homo sapiens
Method in brief: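 NKA activity read as ADP formed, by luminescent ADP detection (ADP-Glo Max). IC50 is the concentration giving 50% inhibition of NKA activity. In vitro measurements were run in triplicate and are representative of three independent experiments.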

Structure (SMILES) | IC50 (HT-29) [µM] | IC50 (MDA-MB-231) [µM] | IC50 (OVCAR-3) [µM] | IC50 (OVCAR-5) [µM] | IC50 (MDA-MB-435) [µM] | IC50 [1] [µM]
C[C@]12CC[C@H]3[C@@H](C=CC4=CC(=O)[C@H](O)C[C@@]43C)[C@@H]1CC[C@@H]2C(=O)CO | > 10 | > 10 | > 10 | > 10 | > 10 | –
C[C@]12CC[C@H]3[C@@H](C=CC4=CC(=O)[C@H](O)C[C@@]43C)[C@@H]1CC[C@@H]2C(=O)O | > 10 | > 10 | > 10 | > 10 | > 10 | > 100
CO[C@H]1C[C@H](O[C@H]2CC[C@@]3(C)[C@@H](C2)C[C@@H]2O[C@]24[C@@H]3[C@H](OC(C)=O)C(=O)[C@]2(C)[C@@H](C3=CC(=O)OC3)CC[C@]42O)O[C@@H](C)[C@@H]1OC(C)=O | > 10 | > 10 | > 10 | > 10 | > 10 | > 100
CO[C@H]1C[C@H](O[C@H]2CC[C@@]3(C)[C@@H](C2)C[C@@H]2O[C@]24[C@@H]3[C@H](O)C(=O)[C@]2(C)[C@H](C3=CC(=O)OC3)CC[C@]42O)O[C@@H](C)[C@@H]1O | > 10 | > 10 | 7 | > 10 | > 10 | 40
C[C@H]1O[C@@H](O[C@H]2[C@@H](O)C[C@H](O[C@H]3[C@@H](O)C[C@H](O[C@H]4CC[C@@]5(C)[C@H](CC[C@@H]6[C@@H]5CC[C@]5(C)[C@@H](C7=CC(=O)OC7)CC[C@]65O)C4)O[C@@H]3C)O[C@@H]2C)C[C@H](O)[C@@H]1O [DIGITOXIN] | – | – | – | – | – | 0.46
CC(=O)O[C@H]1C(=O)[C@@]2(C)[C@H]([C@H](OC(=O)c3ccccc3)[C@]3(O)C[C@H](OC(=O)[C@H](O)[C@@H](NC(=O)c4ccccc4)c4ccccc4)C(C)=C1C3(C)C)[C@]1(OC(C)=O)CO[C@@H]1C[C@@H]2O [PACLITAXEL] | 0.0034 | – | – | – | – | –
